We go through 40 compounds from PubChem BioAssay.

The structures appear in SMILES notation. The source made the active and inactive calls.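 How the source made its calls: active means duplicate-averaged activation above buffer control mean plus 5 SD of those controls; inactive means the rest.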

The nature of this test: nonspecific flux increase, KCNQ1-free cells – parental CHO cells, counter-screen for KCNQ1 potentiator project (AID 493006). Particulars: parental CHO-K1 cells, FluxOR thallium flux, at 10 µM; stronger effect = higher value. The gist of the method: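 Assay system: Untransfected host CHO-K1 cells with FluxOR thallium dye | Probe or stimulus: Potassium/thallium depolarization pulse | Schedule: Overnight 37 °C plating, 90 min RT dye, 20 min compound | Detection: Kinetic thallium-flux fluorescence | Read-out: Max-minus-min fluorescence over baseline, percent of buffer-to-R-L3 span | Benchmarks: Low control buffer, high control R-L3 activator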
On the technique in general: Counterscreens check selectivity or assay interference.
As to `COC(=O)C1=C(C(=O)OC)[C@@H]2N(C)c3ccccc3[C@@]23C[C@@H](C(=O)OC)N(C(=O)c2ccc(Br)cc2)C3=N1`, the activation is 158% (active). In the case of `O=c1[nH]cc(-c2ccccc2)c(=O)[nH]1`, the result was inactive. On the same count and under the same terms, the entry for `COC(=O)C1SCC2C(=O)N(Cc3ccc(F)cc3)CC(=O)N21` (stereo not given) is “inactive”. Turning to `CCN(CC)C(=S)NC(=O)c1ccc(OC)c(Br)c1`, the activation is 209% (active). Same read-out and setting: for `CCC1CCCCN1C(=S)NC(=O)c1cccc([N+](=O)[O-])c1` (stereo not given) the value was 232% (active). Turning to `CC(C)N(C(=O)CSc1ncnc2sc(-c3ccccc3)cc12)C(C)C`, the result was inactive. Turning to `COC(=O)c1sc(-c2ccc(C(C)(C)C)cc2)cc1NC(=O)/C=C/C(=O)O`, the activation is 427% (active). With `O=C(Cn1c(=O)c2c(ncn2Cc2ccccc2)n(Cc2ccccc2)c1=O)N1CCc2ccccc21`, the result was inactive. Take `Cc1ccnc(NS(=O)(=O)c2ccc(NC(=O)C34CC5CC(CC(C5)C3)C4)cc2)n1`: the outcome was inactive. On the same count and under the same terms, for `O=C(NNc1nc2c(F)cc(F)cc2s1)c1ccccc1` the value was “inactive”. For the compound `COc1ccc(OC)c(/C=C2\SC(=S)N(NS(=O)(=O)c3ccc(C)cc3)C2=O)c1`, the activation was 166% (active). The same measure, in the same setting: for `Cc1ccc(-c2csc(NC(=S)NC(=O)c3ccco3)n2)cc1` the value was 180% (active).

Regarding `Fc1cccc(/C=N/Nc2ccc3ccccc3n2)c1`, the outcome was inactive. For `COCCNC(=O)CN(C)S(=O)(=O)c1ccc(Br)cc1`, the result was inactive. The same measure, in the same setting: for `O=C(CCN1CCCCCC1)Nc1ccc(F)cc1` the value was “inactive”; for `CCC/C=N/NC(=O)c1[nH]c2c([N+](=O)[O-])cccc2c1C`, “inactive”; for `Cc1ccccc1-c1nc(Cc2ccc(Cl)cc2)no1`, “inactive”. In the case of `O=C(NC(=S)N1CCCc2ccccc21)c1ccc([N+](=O)[O-])cc1`, the activation is 202% (active). Still for that read-out and setting: for `CC(CCc1ccccc1)NC(=S)NC(=O)c1ccco1` (stereo not given) the value was 214% (active).

`O=C(O)CCC(=O)Nc1ccc(S(=O)(=O)c2ccc(NC(=O)CCC(=O)O)cc2)cc1`: the result was inactive. On to `CCOc1ccccc1NC(=O)C(=O)CC(=O)c1cccc(OC)c1`, for which the activation was 216% (active). As to `COc1ccc(NC2=NC3(CCCCC3)N=C(N)N2)cc1`, the outcome was inactive. On the same count and under the same terms, the entry for `CCOc1ccc(C(=O)C(CCC(CN(C)C)C(=O)c2ccc(OCC)cc2)CN(C)C)cc1` (stereo not given) is “inactive”.

With `CC(C)C(NC(=O)Nc1ccccc1)C(=O)Nc1cccc(S(=O)(=O)N(C)C)c1` (stereo not given), the activation is 232% (active).

In the case of `CC(C)Cn1c(=O)c(C(=O)N/N=C/c2cccc(F)c2)c(O)c2ccccc21`, the outcome was inactive. Still for that read-out and setting: the entry for `O=C(NCc1ccco1)C1CC(c2ccc(Cl)cc2)=NO1` (stereo not given) is “inactive”. Turning to `CC(C)c1ccc(NC(=O)C2CC(=O)N=C(N)S2)cc1` (stereo not given), the activation is 164% (active). For the compound `CCCS(=O)(=O)c1c(S(=O)(=O)CCC)c2ccc(C(N)=O)cn2c1C(=O)c1ccccc1`, the outcome was inactive.

For `O=C(CN(Cc1ccccc1Cl)C(=O)c1csnn1)NC1CCCC1`, the outcome was inactive.

Take `CC(C)(C)c1ccc(C(=O)NC(=S)Nc2nc3c(s2)CCCC3)cc1`: the activation is 210% (active). Take `Cc1cccc(-n2c(C)cc(/C=N/NC(N)=S)c2C)c1`: the result was inactive. Regarding `CCOC(=O)C1=NN(C(=O)c2ccc(OC)cc2)C(O)(c2ccc(Cl)cc2)C1` (stereo not given), the activation is 456% (active). For `Cc1ccc(C)c(NS(=O)(=O)c2cc(C(=O)NCc3ccccn3)ccc2Cl)c1`, the result was inactive. Still for that read-out and setting: the entry for `Cc1ccc(C(=O)Nc2nnn(C)n2)cc1` is “inactive”. `O=C(CCOc1ccccc1)Nc1ccnn1C1CCN(Cc2ccc(CO)o2)CC1`: the outcome was inactive. Same read-out and setting: for `NS(=O)(=O)c1ccc(CCNC(=O)COC(=O)c2cc([N+](=O)[O-])ccc2N2CCOCC2)cc1` the value was “inactive”. On to `Cc1ccc(C(=O)N2CCNC(=O)C2CC(=O)Nc2ccc(F)cc2)cc1C` (stereo not given), for which the result was inactive. Still for that read-out and setting: for `O=C(NNc1ncc(C(F)(F)F)cc1Cl)c1c(Cl)cccc1Cl` the value was “inactive”; for `Cc1cc2n(n1)SC(Nc1ccc(F)c(Cl)c1)N2` (stereo not given), “inactive”.

Take `COC(=O)c1c(NC(=O)c2ccccc2)sc(C(=O)c2ccccc2)c1C`: the result was inactive.
